Laboratory results as given in ChEMBL document CHEMBL1129366, “Novel selective PDE IV inhibitors as antiasthmatic agents. Synthesis and biological activities of a series of 1-aryl-2,3-bis(hydroxymethyl)naphthalene lignans” (J Med Chem, 1996).
Several values for one entry are separate records, joined by “and”; a condition that tells them apart may be missing. Equal entries are not always repeated.

What was measured:
Phosphodiesterase 4 = Phosphodiesterase 4 (Homo sapiens, UniProt P27815+Q08499+Q07343+Q08493); experiment: Inhibition in vitro of Phosphodiesterase 4 activity isolated from guinea pig lung; type: protein assay, Cavia porcellus; settings: target entry is the homologue from another species
Procedure, shortened: (§1)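 PDEs came from guinea pig cardiac ventricle (types I, III) and lung (types IV, V). Tissue was homogenized at pH 6.5 with protease inhibitors and spun at 25000G, and the supernatant was run on DEAE-Sephacrose with a 50–1000 mM sodium acetate gradient. Assay: 40 mM Tris-HCl pH 8.0, 5 mM MgCl2, 4 mM 2-mercaptoethanol, 1.0 μM [3H]cAMP or [3H]cGMP, 20 min at 30 °C, substrate hydrolysis ≤20%. Triplicates at 3–4 inhibitor levels; IC50 read graphically.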

[1] = Inhibition of Phosphodiesterase 5 from guinea pig lung; parameters: species or system Cavia porcellus; procedure, shortened: as §1
Cavia porcellus [2] = experiment: Inhibition of histamine-induced bronchoconstriction in anesthetized guinea pig at 0.1 mg/kg intravenous dose
[3] = Inhibition of Phosphodiesterase 4 from guinea pig lung; parameters: species or system Cavia porcellus; procedure, shortened: as §1
Phosphodiesterase 3 [4] = biological target: T1, Phosphodiesterase 3 (Homo sapiens, UniProt Q14432+Q13370); experiment: Inhibition of Phosphodiesterase 3 from guinea pig cardiac ventricle; type: protein assay, Cavia porcellus; settings: target entry is the homologue from another species; procedure, shortened: as §1
Cavia porcellus [5] = experiment: Change in heart rate in guinea pigs after 1 mg/kg intravenous dose; type: functional
Procedure, shortened: (§2)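 Anesthetized guinea pigs in the histamine bronchospasm setup, with spontaneous breathing abolished by gallamine triethiodide (5 mg/kg iv). Heart rate was taken by cardiography triggered on the ECG R wave (standard limb lead II). Test agent was suspended in saline with Tween 80 and given iv 1 min before histamine. The value is the post-dose rate minus the basal rate (basal 230–330 beats/min).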

Phosphodiesterase 1 = Phosphodiesterase 1 (Homo sapiens, UniProt P54750+Q01064+Q14123); experiment: Inhibition of Phosphodiesterase 1 from guinea pig cardiac ventricle; type: protein assay, Cavia porcellus; settings: target entry is the homologue from another species
Procedure, shortened: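 PDE I pooled from DEAE-Sepharose fractions of guinea pig cardiac ventricle homogenate (pH 6.5 buffer with protease inhibitors, sodium acetate gradient). Assay buffer 40 mM Tris-HCl pH 8.0, 5 mM MgCl2, 4 mM 2-mercaptoethanol. Substrate [3H]cAMP or [3H]cGMP at 1.0 μM, hydrolysis kept ≤20%. Run 20 min at 30 °C, inhibitors in DMSO. Triplicates at 3–4 concentrations, IC50 read graphically from means.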

Cavia porcellus [6] = experiment: Change in heart rate in guinea pigs after 0.1 mg/kg intravenous dose; type: functional; procedure, shortened: as §2
Cavia porcellus [7] = experiment: Reduced histamine-induced bronchoconstriction in anesthetized guinea pig at 0.1 mg/kg intravenous dose; type: functional
Cavia porcellus [8] = experiment: Reduced histamine-induced bronchoconstriction in anesthetized guinea pig at 1 mg/kg intravenous dose; type: functional
Procedure, shortened: (§3)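 Anesthetized guinea pigs immobilized with gallamine triethiodide (5 mg/kg iv) and artificially ventilated. Histamine dihydrochloride (2 μg/kg) given iv via the lateral saphenous vein at 10 min intervals. Compound suspended in saline with Tween 80, given iv 1 min before histamine. Pulmonary inflation pressure recorded as the bronchospasm index; result expressed as percent inhibition of histamine-induced bronchoconstriction.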

Cavia porcellus [9] = experiment: (§4) Inhibition of antigen-induced bronchoconstriction in anesthetized guinea pig at 0.1 mg/kg intravenous dose; type: functional
[10] = biological target: Phosphodiesterase 1 (Cavia porcellus); experiment: Inhibition in vitro of Phosphodiesterase 1 isolated from guinea pig cardiac ventricle
Cavia porcellus [11] = experiment: Change in heart rate in guinea pigs after 0.03 mg/kg intravenous dose; type: functional; procedure, shortened: as §2
Cavia porcellus [12] = experiment: Reduced histamine-induced bronchoconstriction in anesthetized guinea pig at 0.03 mg/kg intravenous dose; type: functional
Phosphodiesterase 3 [13] = biological target: T1, Phosphodiesterase 3; experiment: Inhibition in vitro of Phosphodiesterase 3 isolated from guinea pig cardiac ventricle; type: protein assay, Cavia porcellus; settings: target entry is the homologue from another species; procedure, shortened: as §1
Cavia porcellus [14] = experiment: Change in heart rate in guinea pigs after 0.3 mg/kg intravenous dose; type: functional; procedure, shortened: as §2
Cavia porcellus [15] = experiment: Inhibition of histamine-induced bronchoconstriction in anesthetized guinea pig at 0.03 mg/kg intravenous dose
Cavia porcellus [16] = experiment: Reduced histamine-induced bronchoconstriction in anesthetized guinea pig at 0.3 mg/kg intravenous dose; type: functional
Cavia porcellus [17] = experiment: Change in heart rate in guinea pigs after 3 mg/kg intravenous dose; type: functional; procedure, shortened: as §2
Cavia porcellus [18] = experiment: Change in guinea pig heart rate after intravenous administration of 0.1 mg/kg; type: functional; procedure, shortened: as §2
Cavia porcellus [19] = experiment: as §4; type: functional; remark: listed apart in the source
Cavia porcellus [20] = experiment: Inhibition of antigen-induced bronchoconstriction in anesthetized guinea pig at 3 mg/kg intravenous dose; type: functional
Cavia porcellus [21] = experiment: Inhibition of histamine-induced bronchoconstriction in anesthetized guinea pig at 3 mg/kg intravenous dose
Cavia porcellus [22] = experiment: Reduced histamine-induced bronchoconstriction in anesthetized guinea pig at 3 mg/kg intravenous dose; type: functional; procedure, shortened: as §3

| IC50 (Phosphodiesterase 4) | IC50 [10] | IC50 (Phosphodiesterase 3 [13]) | SMILES | Heart rate (Cavia porcellus [14]) | also measured |
| --- | --- | --- | --- | --- | --- |
| 0.057 µM | – | 57 µM | CCOc1cc2cc(CO)c(CO)c(-c3ccn(CCOC)c(=O)c3)c2cc1OCC | 5 beats min-1 | Heart rate (Cavia porcellus [17]): 5 beats min-1; Heart rate (Cavia porcellus [18]): 5 beats min-1; Reduction (Cavia porcellus [16]): 92%; Reduction (Cavia porcellus [7]): 60%; ED50 (Cavia porcellus [9]): 0.08 mg/kg; ED50 (Cavia porcellus [19]): 2.3 mg/kg |
| 0.05 µM | 50 µM | 20 µM | CCOc1cc2cc(CO)c(CO)c(-c3cc(N)c(OC)c(OC)c3)c2cc1OCC.Cl | – | Heart rate (Cavia porcellus [5]): 1 beats min-1; ED50 (Cavia porcellus [20]): > 10 mg/kg; Reduction (Cavia porcellus [16]; 0.3 mg/kg): 45% and 90%; ED50 (Cavia porcellus [21]): 0.39 mg/kg; Reduction (Cavia porcellus [8]): 69% |
| 0.5 µM | – | 14 µM | COCCn1ccc(-c2c(CO)c(CO)cc3cc(OC)c(OC)cc23)cc1=O | 3 beats min-1 | Reduction (Cavia porcellus [22]): 70%; Heart rate (Cavia porcellus [6]): 1 beats min-1; Reduction (Cavia porcellus [7]): 34%; ED50 (Cavia porcellus [9]): 0.16 mg/kg |
| 0.6 µM | – | 20 µM | COc1cc2cc(CO)c(CO)c(-c3ccn(C)c(=O)c3)c2cc1OC | – | – |
| 0.2 µM | – | 1 µM | COc1ccc(-c2c(CO)c(CO)cc3cc(OC)c(OC)cc23)cc1OC | – | – |
| 0.05 µM | 100 µM | 0.09 µM | COc1cc2cc(CO)c(CO)c(-c3cc(OC)c(OC)c(S(C)(=O)=O)c3)c2cc1OC | -7 beats min-1 | Heart rate (Cavia porcellus [11]): 3 beats min-1; Reduction (Cavia porcellus [12]): 34%; ED50 (Cavia porcellus [15]): 0.093 mg/kg; Heart rate (Cavia porcellus [6]): 1 beats min-1; Reduction (Cavia porcellus [16]): 71%; Reduction (Cavia porcellus [7]): 57% |
| 0.2 µM | > 100 µM | 20 µM | COc1cc2cc(CO)c(CO)c(C3=CC=NC(=O)C3)c2cc1OC | – | – |
| 0.45 µM | – | 7 µM | CCOc1cc2cc(CO)c(CO)c(-c3ccn(CCOC)c(=O)c3)c2cc1OC | 4 beats min-1 | Reduction (Cavia porcellus [22]): 98%; Heart rate (Cavia porcellus [5]): 7 beats min-1; Heart rate (Cavia porcellus [17]): 6 beats min-1; Reduction (Cavia porcellus [16]): 30%; Reduction (Cavia porcellus [8]): 76% |
| 0.03 µM | – | 50 µM | CCCCn1ccc(-c2c(CO)c(CO)cc3cc(OCC)c(OCC)cc23)cc1=O | -5 beats min-1 | Reduction (Cavia porcellus [16]): 47% |

Continued, compound first:

| SMILES | IC50 (Phosphodiesterase 4) | IC50 [10] | IC50 (Phosphodiesterase 3 [13]) | Heart rate (Cavia porcellus [14]) | also measured |
| --- | --- | --- | --- | --- | --- |
| COc1cc2cc3c(c(-c4cc(OC)c(OC)c(OC)c4)c2cc1OC)C(=O)OC3 | 0.5 µM | – | – | – | – |
| COc1ccc(C2CNC(=O)C2)cc1OC1CCCC1 (centres undefined) [ROLIPRAM] | – | – | – | – | IC50 [1]: > 100 µM; ED50 (Cavia porcellus [2]): 0.01 mg/kg; IC50 [3]: 1.9 µM; IC50 (Phosphodiesterase 3 [4]): > 100 µM; Heart rate (Cavia porcellus [5]): 3 beats min-1; IC50 (Phosphodiesterase 1): > 100 µM; Heart rate (Cavia porcellus [6]): 9 beats min-1; Reduction (Cavia porcellus [7]): 79%; Reduction (Cavia porcellus [8]): 72%; ED50 (Cavia porcellus [9]): 19 mg/kg |
| COc1cc2cc(CO)c(CO)c(-c3cc(OC)c(OC)c(C(=O)N(C)C)c3)c2cc1OC | 0.005 µM | > 100 µM | 0.06 µM | 50 beats min-1 | Heart rate (Cavia porcellus [11]): 1 beats min-1; Reduction (Cavia porcellus [12]): 59%; ED50 (Cavia porcellus [15]): 0.03 mg/kg; Heart rate (Cavia porcellus [6]): 28 beats min-1; Reduction (Cavia porcellus [16]): 69%; Reduction (Cavia porcellus [7]): 83% |
| COc1ccc2c(-c3cc(OC)c(OC)c(OC)c3)c(CO)c(CO)cc2c1 | 40 µM | 30 µM | 20 µM | – | – |
| COc1cc2cc(CO)c(CO)cc2cc1OC | 20 µM | > 100 µM | > 100 µM | – | – |
| COc1cc2cc(CO)c(CO)c(-c3cc(OC)c(OC)c(OC)c3)c2cc1OC | 0.3 µM | 60 µM | 0.9 µM | – | Reduction (Cavia porcellus [22]): 89%; Delta beats/min (Cavia porcellus [17]): 79 |
| COc1cc2cc(CO)c(CO)c(Cc3cc(OC)c(OC)c(OC)c3)c2cc1OC | 5 µM | 40 µM | 8 µM | – | – |
| COc1cc(-c2c(CO)c(CO)cc3cc4c(cc23)OCO4)cc(OC)c1OC | > 30 µM | > 100 µM | > 100 µM | – | – |
| COc1cc2cc(CO)c(CO)c(-c3cc(NC(C)=O)c(OC)c(OC)c3)c2cc1OC | 0.07 µM | 100 µM | 2 µM | – | – |
